Measurements from ChEMBL document CHEMBL1806443, “Novel imidazo[4,5-b]pyridine and triaza-benzo[c]fluorene derivatives: synthesis, antiproliferative activity and DNA binding studies” (Eur J Med Chem, 2011).
Activity calls are given as the source filed them. The rule behind the calls is not given here.

Legend:
[1] = test system: SW-620; experiment: Cell cycle arrest in human SW620 cells assessed as accumulation at G2/M phase at 5 uM after 48 hrs by propidium iodide staining based flow cytometeric analysis (reference value: 16.1 +/- 0.9%); assay type: functional
[2] = test system: MIA PaCa-2; experiment: Cell cycle arrest in human MIAPaCa2 cells assessed as accumulation at S phase at 10 uM after 24 hrs by propidium iodide staining based flow cytometeric analysis (reference value: 29.2 +/- 4.2%); assay type: functional
[3] = test system: SW-620; experiment: Cell cycle arrest in human SW620 cells assessed as accumulation at G2/M phase at 5 uM after 24 hrs by propidium iodide staining based flow cytometeric analysis (reference value: 22.3 +/- 2.9%); assay type: functional
[4] = test system: MIA PaCa-2; experiment: Cell cycle arrest in human MIAPaCa2 cells assessed as accumulation at S phase at 5 uM after 48 hrs by propidium iodide staining based flow cytometeric analysis (reference value: 20.5 +/- 0.2%); assay type: functional
[5] = test system: SW-620; experiment: Cell cycle arrest in human SW620 cells assessed as accumulation at G2/M phase at 1 uM after 48 hrs by propidium iodide staining based flow cytometeric analysis (reference value: 16.1 +/- 0.9%); assay type: functional
[6] = test system: SW-620; experiment: Cell cycle arrest in human SW620 cells assessed as accumulation at subG1 phase at 1 uM after 24 hrs by propidium iodide staining based flow cytometeric analysis (reference value: 18 +/- 1%); assay type: functional
[7] = test system: SK-BR-3; experiment: Cytostatic activity against human SKBR3 cells at 1 to 10 uM after 72 hrs by MTT assay; assay type: functional, cell-based
In short: (§1)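 Monolayers in DMEM with 10% FBS, 2 mM L-glutamine, penicillin and streptomycin (37 °C, 5% CO2) were seeded at 3000–6000 cells/well on day 0. Five 10-fold dilutions (0.01–100 µM) were added, followed by 72-h incubation and MTT read-out. Absorbances were converted to percentage growth by the NIH formulae. Each point was run in quadruplicate in three experiments; ANOVA with Tukey test.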

[8] = test system: MIA PaCa-2; experiment: Cell cycle arrest in human MIAPaCa2 cells assessed as accumulation at G2/M phase at 10 uM after 24 hrs by propidium iodide staining based flow cytometeric analysis (reference value: 19.5 +/- 3.9%); assay type: functional
[9] = test system: SW-620; experiment: Cell cycle arrest in human SW620 cells assessed as accumulation at subG1 phase at 5 uM after 48 hrs by propidium iodide staining based flow cytometeric analysis (reference value: 29.1 +/- 1.1%); assay type: functional
In short: (§2)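 Cells seeded at 3 × 10^4 per well and treated 24 h later with 1, 5 or 10 µM for 24 and 48 h. Adherent and floating cells were pooled, washed in PBS and fixed in 70% ethanol. They were then stained with propidium iodide 10 µg/mL plus RNase A 0.2 µg/mL. Flow cytometry counted 10000 events; each point was run in triplicate; significance was taken at p < 0.05.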

[10] = test system: MIA PaCa-2; experiment: Cell cycle arrest in human MIAPaCa2 cells assessed as accumulation at G1 phase at 5 uM after 24 hrs by propidium iodide staining based flow cytometeric analysis (reference value: 51.2 +/- 2.7%); assay type: functional
[11] = test system: HeLa; experiment: Cytostatic activity against human HeLa cells at 1 to 10 uM after 72 hrs by MTT assay; assay type: functional, cell-based; in short: as §1
[12] = test system: SW-620; experiment: Cell cycle arrest in human SW620 cells assessed as accumulation at G2/M phase at 1 uM after 24 hrs by propidium iodide staining based flow cytometeric analysis (reference value: 22.3 +/- 2.9%); assay type: functional
[13] = test system: MIA PaCa-2; experiment: Antiproliferative activity against human MIAPaCa2 cells at 0.1 to 10 uM after 72 hrs by MTT assay; assay type: functional, cell-based
In short: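 Monolayer cells in DMEM with 10% FBS, 2 mM L-glutamine, penicillin and streptomycin at 37 °C, 5% CO2. Seeded at 3000-6000 cells/well by doubling time on day 0. Five 10-fold dilutions (0.01–100 µM) were added and incubated 72 h. MTT read-out, converted to percentage growth. IC50 by linear regression between bracketing concentrations. Quadruplicate points, three independent experiments, ANOVA/Tukey p<0.05.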

[14] = test system: Nucleic Acid; experiment: Binding affinity to calf thymus DNA assessed as UV/Vis spectral change at compound to DNA ratio of 0.44 by UV/Vis titrations; details: Bos taurus
[15] = test system: MCF7; experiment: Cytostatic activity against human MCF7 cells at 1 to 10 uM after 72 hrs by MTT assay; assay type: functional, cell-based; in short: as §1
[16] = test system: SW-620; experiment: Cell cycle arrest in human SW620 cells assessed as accumulation at subG1 phase at 5 uM after 24 hrs by propidium iodide staining based flow cytometeric analysis (reference value: 18 +/- 1%); assay type: functional; in short: as §2
[17] = test system: MIA PaCa-2; experiment: Induction of apoptosis in human MIAPaCa2 cells assessed as morphological change at 10 uM after 24 to 48 hrs by microscopic analysis; assay type: functional, cell-based
In short: (§3)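 Cells were seeded at 3 × 10^4 per well and exposed 24 h later to 1, 5 or 10 µM for 24 and 48 h. Apoptotic morphology (cell shrinkage, chromatin condensation) was scored by inverted light microscopy at 200× magnification.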

[18] = test system: SW-620; experiment: Cell cycle arrest in human SW620 cells assessed as accumulation at G1 phase at 1 uM after 48 hrs by propidium iodide staining based flow cytometeric analysis (reference value: 52.7 +/- 0.9%); assay type: functional
[19] = test system: MIA PaCa-2; experiment: Induction of apoptosis in human MIAPaCa2 cells assessed as morphological change after 24 to 48 hrs by microscopic analysis; assay type: functional, cell-based; in short: as §3
[20] = test system: SW-620; experiment: Cell cycle arrest in human SW620 cells assessed as accumulation at S phase at 1 uM after 48 hrs by propidium iodide staining based flow cytometeric analysis (reference value: 31.9 +/- 1%); assay type: functional
[21] = test system: Nucleic Acid; experiment: Binding affinity to calf thymus DNA assessed as change in melting temperature at compound to polynucleotide ratio of 0.2 by UV-VIS spectroscopic analysis; assay type: nucleic-acid assay; details: Bos taurus
In short: (§4)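 ct-DNA alone or with compound at set r = [compound]/[polynucleotide], in cacodylate buffer pH 7.0, I = 0.05 mol dm^-3. Absorbance at 260 nm followed against temperature, ligand absorbance subtracted, curves normalized. Tm is the transition midpoint, from the first-derivative maximum or by tangent method. ΔTm = Tm(complex) − Tm(free DNA), mean of ≥2 runs, error ±0.5 °C.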

[22] = test system: MIA PaCa-2; experiment: Cell cycle arrest in human MIAPaCa2 cells assessed as accumulation at G1 phase at 5 uM after 48 hrs by propidium iodide staining based flow cytometeric analysis (reference value: 65.2 +/- 1.9%); assay type: functional
[23] = test system: MIA PaCa-2; experiment: Cell cycle arrest in human MIAPaCa2 cells assessed as accumulation at S phase at 1 uM after 48 hrs by propidium iodide staining based flow cytometeric analysis (reference value: 20.5 +/- 0.2%); assay type: functional
[24] = test system: HEp-2; experiment: Cytostatic activity against human Hep2 cells at 1 to 10 uM after 72 hrs by MTT assay; assay type: functional, cell-based; in short: as §1
[25] = test system: SW-620; experiment: Cell cycle arrest in human SW620 cells assessed as accumulation at G1 phase at 10 uM after 48 hrs by propidium iodide staining based flow cytometeric analysis (reference value: 52.7 +/- 0.9%); assay type: functional
[26] = test system: Nucleic Acid; experiment: Binding affinity to calf thymus DNA assessed as change in melting temperature at compound to polynucleotide ratio of 0.1 by UV-VIS spectroscopic analysis; assay type: nucleic-acid assay; details: Bos taurus; in short: as §4
[27] = test system: MIA PaCa-2; experiment: Cell cycle arrest in human MIAPaCa2 cells assessed as accumulation at S phase at 1 uM after 24 hrs by propidium iodide staining based flow cytometeric analysis (reference value: 29.2 +/- 4.2%); assay type: functional

Structure (SMILES): Cl.c1cnc2nc3ccc4ccc(C5=NCCN5)cc4n3c2c1
- Activity [1]: 1.5%
- Activity [2]: 29.3%
- Activity [3]: 2.1%
- Activity [4]: 36.8%
- Activity [5]: 19.4%
- Activity [6]: 14.3%
- Activity [7]: Active
- Activity [8]: 18.3%
- Activity [9]: 47.6%
- Activity [10]: 22.4%
- Activity [11]: Active
- Activity [12]: 18.5%
- Activity [13]: Active
- log Ks [14]: 5.4
- Activity [15]: Active
- Activity [16]: 24.4%
- Activity [17]: Active
- Activity [18]: 35.1%
- Activity [19]: Dose-dependent effect
- Activity [20]: 45.4%
- ΔTm [21]: 5.1 °C
- Activity [22]: 42.4%
- Activity [23]: 34.6%
- Activity [24]: Active
- Activity [25]: 39.9%
- ΔTm [26]: 2.7 °C
- Activity [27]: 37.4%
